# Experimental data reported in ChEMBL document CHEMBL3868588, “Emestrins: Anti-Cryptococcus Epipolythiodioxopiperazines from Podospora australis” (J Nat Prod, 2016).
# How the values were obtained:
# [1] = tested on: Cryptococcus neoformans; assay: Antifungal activity against Cryptococcus neoformans H99 after 48 hrs by resazurin-staining based serial dilution method; format: functional; settings: var grubii H99 
# Outline: (§1)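 Serial dilution per NCCLS guidance in 96-well plates with YM test medium (1% maltose extract, 0.2% yeast extract, 0.4% agar). Compounds in DMSO, diluted in growth medium; amphotericin B positive control. Incubated at 25 °C; C. albicans ATCC 10231 read at 24 h, C. neoformans H99 at 48 h. Visual end point, OD and PrestoBlue resazurin viability; MIC = lowest concentration giving 100% inhibition versus untreated control.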
# [2] = tested on: Candida albicans; assay: Antifungal activity against Candida albicans ATCC 10231 measured after 24 hrs by resazurin-staining based serial dilution method; format: functional; settings: ATCC 10231, 24 h; outline: as §1
# [3] = Antiproliferative activity against human DU145 cells; format: functional, cell-based; settings: DU-145
SMILES,MIC [1],MIC [2],IC50 [3]
COc1ccc2cc1Oc1cc(ccc1OC)C(=O)O[C@H]1C=COC=C3[C@@H](O)[C@]45SS[C@](C2)(C(=O)N4[C@@H]31)N(C)C5=O,1.6 µg/mL,> 25.6 µg/mL,
COc1ccc2cc1Oc1cc(ccc1OC)[C@H](O)[C@]13SSSS[C@@]4(C(=O)N1C)[C@H](O)C1=COC=C[C@H](OC2=O)[C@H]1N4C3=O,25.6 µg/mL,> 25.6 µg/mL,
COc1ccc2cc1Oc1cc(ccc1OC)[C@H](O)[C@]13SSS[C@@]4(C(=O)N1C)[C@H](O)C1=COC=C[C@H](OC2=O)[C@H]1N4C3=O,6.4 µg/mL,> 25.6 µg/mL,
COc1ccc2cc1Oc1cc(ccc1OC)[C@H](O)[C@]13SS[C@@]4(C(=O)N1C)[C@H](O)C1=COC=C[C@H](OC2=O)[C@H]1N4C3=O,0.8 µg/mL,6.4 µg/mL,9.3 nM
C[C@@H]1[C@H](O)[C@@H](C)/C=C/C=C/C=C/C=C/C=C/C=C/C=C/[C@H](O[C@@H]2O[C@H](C)[C@@H](O)[C@H](N)[C@@H]2O)C[C@@H]2O[C@](O)(C[C@@H](O)C[C@@H](O)[C@H](O)CC[C@@H](O)C[C@@H](O)CC(=O)O[C@H]1C)C[C@H](O)[C@H]2C(=O)O [AMPHOTERICIN B],0.8 µg/mL,1.6 µg/mL,
